Shown is part of a subset that was picked to be rich in hits.
697 NFkB inh – inhibitors of the PMA/ionomycin-induced NF-kB reporter in 697 B cells; inhibition, % at 4 µM; AID 435022; 330,000 tested, 0.33% active; 697 B-cell NF-kB luciferase reporter, 16 h; in the data active = inhibition above about 35%
XBP1 UPR activ – activators of adaptive arm of unfolded protein response (XBP1). CHO-XBP1 luciferase reporter, IRE1-XBP1 UPR activation, luminescence; percent of tunicamycin response, DMSO as zero. activation, % at 20 µM. 330,000 tested, 0.33% active. AID 463104;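 active = versus positive control, 20 µM dose yields 30% or more activation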;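 note: 100% = tunicamycin at 10 µg/mL and 0% = DMSO only wells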
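Test system: CHO-XBP1 luciferase reporter cells | Buffer or medium: Serum-containing F12 medium, 10% FBS | Schedule: 6 h compound exposure at 37 °C, 5% CO2 | Detection: Steady-Glo luciferase glow luminescence, 10 min after reagent addition | Read-out basis: Activation, % of tunicamycin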
Jurkat NFkB inh – lowers PMA/ionomycin-induced NF-kB signal in Jurkat cells; AID 435003; PMA/ionomycin-induced NF-kB luciferase reporter, luminescence; inhibition, % at 4 µM; 330,000 tested, 0.53% active; in the data active = inhibition above about 50%
CHOP inh – CHOP inhibition in unfolded protein response; CHO-K1 CHOP-promoter luciferase, tunicamycin-induced, 15-18 h; inhibition, % at 10 µM; 220,000 tested, 3.8% active; AID 2732;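 active = compounds that reduced the stress-induced luciferase reporter signal by more than about 70% of percent inhibition, limit read from the data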;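 note: 0% = tunicamycin plus vehicle and 100% = wells without tunicamycin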
CHOP UPR activ – activators of apoptotic arm of unfolded protein response (CHOP) | CHO-CHOP luciferase reporter, UPR activation, luminescence; percent of tunicamycin response over DMSO baseline | activation, % at 10 µM | 330,000 tested, 0.34% active | AID 449763;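 active = at 10 µM dose, activation of 40% or more, normalized to positive control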;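 note: 100% = tunicamycin at 10 µg/mL and 0% = DMSO alone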
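Test system: CHO-CHOP cells, stable luciferase reporter of PERK-eIF2a-CHOP signalling | Quantity: 500 CHO-CHOP cells per well | Buffer or medium: F12 plus 10% serum | Compound dosing: 10 µM single point, 0.5% DMSO | Schedule: 6 h compound treatment, 37 °C | Signal: Luciferase luminescence | Control set: Tunicamycin high control, DMSO low control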
Jurkat NFkB conf – inhibitors of the PMA/ionomycin-induced NF-kB reporter in Jurkat cells, retest. shares compounds with Jurkat NFkB inh. Jurkat NF-kB luciferase, 16 h. inhibition, % at 4 µM. 2,700 tested, 27% active. AID 435020;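 active = inhibition reaching about 45% at 4 µM in either replicate, limit read from the data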;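 note: plate controls were PMA/ionomycin stimulated DMSO wells for no effect and unstimulated DMSO wells for full effect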
Starred values were filed as active, the others as inactive; nt = no result given.

SMILES	697 NFkB inh	XBP1 UPR activ	Jurkat NFkB inh	CHOP inh	CHOP UPR activ	Jurkat NFkB conf
COc1cc(C2=NOC(C(=O)NCc3ccc(F)cc3)C2)cc(OC)c1OC (centres undefined)	28.6	10.9	68.3*	nt	-1.5	52.0*
c1nc(C2CCCCC2)cc2cc3c(cc12)OCO3	-61.9	5.9	-41.7	nt	4.6	nt
O=C(Nc1nc2ccccc2[nH]1)c1cccc(F)c1	-190.2	-3.3	-150.3	nt	1.3	-107.1
O=[N+]([O-])c1cc(Br)c2nsnc2c1N1CCOCC1	-0.7	-1.6	4.3	nt	0.7	nt
Cc1c(C(=O)Nc2cccc(Cl)c2)oc2ccc(S(=O)(=O)N3CCC4(CC3)OCCO4)cc12	-37.1	0.5	59.7*	31.6	5.4	30.4
COC(=O)c1ccc2nc(Nc3nc4c(F)cc(F)cc4s3)sc2c1	-3.3	-5.4	63.2*	92.5*	-8.3	92.1*
COc1ccc(C2SCC(=O)N2CCc2ccc(OC)c(OC)c2)cc1 (centres undefined)	-28.0	2.0	65.2*	27.7	-0.8	38.6
COc1ccc(/C=N\NC(=O)c2ccccc2F)cc1COc1ccc(F)cc1F	-6.3	14.6	61.2*	nt	1.2	43.7
CCOC(=O)COc1cccc2c(=O)n(CC(=O)NCc3ccc(F)cc3)ccc12	-14.4	9.1	72.0*	-24.6	0.2	53.1*
Nc1nc(-c2ccccc2)c(-c2ccccc2)s1	16.7	0.6	1.8	16.4	0.9	nt
Cc1noc(C)c1COc1ccccc1C(=O)N1CCN(c2cccc(C(F)(F)F)c2)CC1	-65.0	-1.4	55.4*	nt	-2.0	16.2
COc1ccccc1CNC(=O)C1CC(c2cccc([N+](=O)[O-])c2)=NO1 (centres undefined)	-6.3	0.8	54.8*	14.2	-0.2	12.5
CC(C)c1ccc(/C=C/C(=O)NC2=NCCS2)cc1	-170.7	-0.4	-204.4	8.5	-0.5	-101.8
C/C(=N\NC(=O)c1ccncc1)c1ccc(NC(=O)c2ccc(Cl)cc2)cc1	-164.9	-7.2	-152.2	nt	2.9	-91.6
Cc1ccc(NC(=O)CN(C)C(=O)COc2cccc3ccc(C)nc23)cc1	-5.4	0.4	-192.2	nt	0.6	13.2
CCC/C(=N\NC(=O)c1ccco1)c1ccc(Cl)s1	-7.4	-3.3	12.3	nt	0.2	nt
COc1ccccc1CNS(=O)(=O)c1ccc(-c2cc(C)no2)cc1	-54.5	0.9	60.4*	nt	0.3	48.2*
O=C(Cn1ncc2c3ccccc3n(Cc3ccccc3)c2c1=O)NCCN1CCOCC1	-2.4	-4.0	-4.5	nt	0.6	nt
COC(=O)c1cc(=O)n(CCc2ccccc2F)c(=Nc2ccc(F)c(Cl)c2)s1	4.5	7.3	13.8	16.9	30.2	nt
Cc1ccc(OCC(=O)NCCNC(=O)c2ccc(C)nc2)cc1	-13.7	-0.2	1.4	nt	0.0	nt
CCCC(=O)NC(c1ccc(N(C)C)cc1)c1ccc2cccnc2c1O (centres undefined)	-21.0	13.6	54.8*	nt	16.2	74.3*
COc1ccccc1CNC(=O)c1cccc(-c2ccc(C)c3ccccc23)n1	-13.1	-1.2	61.4*	45.7	0.4	21.9
CCCN1CCC(=NNc2ccc(S(=O)(=O)N3CCOCC3)cc2[N+](=O)[O-])CC1	-11.6	1.5	64.4*	-14.9	-1.3	1.8
O=C(CCNC(=O)c1ccc(Cl)cc1)Nc1cccc(S(=O)(=O)N2CCCCC2)c1	-20.8	-2.0	38.7	nt	-0.7	nt
O=C(O)c1cccnc1C(=O)c1ccccc1	13.5	1.4	-3.2	nt	1.5	nt
SMILES	697 NFkB inh	XBP1 UPR activ	Jurkat NFkB inh	CHOP inh	CHOP UPR activ	Jurkat NFkB conf
COc1ccc(C2=NOC(C(=O)NCc3ccc(F)cc3)C2)cc1OC (centres undefined)	27.3	7.4	77.9*	nt	-0.4	57.9*
COc1ccc(C(=O)N(C)Cc2cnn(Cc3ccccc3)c2)cc1S(=O)(=O)N1CCOCC1	-48.2	0.5	54.2*	nt	-1.0	44.3
CCOC(=O)c1nnn(-c2nonc2N)c1CSc1ccccc1	14.3	2.8	2.1	21.6	-1.5	nt
CCOC(=O)COc1cccc2c(=O)n(CC(=O)NCc3ccccc3)ccc12	-6.2	7.2	63.2*	5.8	-0.6	49.5
O=C(CN1CCN(C(=O)CNC(=O)c2ccc3c(c2)OCO3)CC1)Nc1ccc(F)cc1	-2.4	0.7	6.7	nt	0.3	nt
COc1ccccc1NC(=O)COC(=O)Cn1cnc2c1c(=O)n(C)c(=O)n2C	-1.0	-1.8	59.6*	nt	0.6	5.6
COCCNC(=O)CCc1nnc2ccc(N3CCC(C)CC3)nn12	11.9	-3.4	-10.7	nt	-0.4	nt
Fc1ccccc1CSc1nc2ccccc2[nH]1	-245.8	1.8	-154.2	42.3	-3.2	-85.8
COc1cccc(C(=O)Nc2ccc(N3CCN(C(=O)c4cccs4)CC3)cc2)c1	-79.2	0.6	51.9*	nt	-0.1	14.4
c1cnc(SCCOc2ccc3c(c2)CCC3)nc1	-200.0	-0.3	-176.0	51.3	6.6	-78.0
COc1ccc(-n2nc3cc(C)c(N)c(Br)c3n2)cc1	-163.5	3.7	-199.1	-14.4	4.6	-111.8
O=C(NCCOc1ccccc1F)c1cc([N+](=O)[O-])ccc1N1CCOCC1	-7.9	-8.6	56.7*	nt	1.8	29.5
O=c1c2sc(-c3ccccc3)cc2nc2n1CCCCC2	-208.8	-0.3	-166.2	-7.0	5.5	-123.3
Cc1cccc(NC(=O)c2nc[nH]c2C(=O)N2CCN(C(=O)OC(C)(C)C)CC2)c1	8.3	-4.5	-5.3	nt	1.8	nt
COc1ccc2nc(C)cc(Nc3ccc(C)cc3)c2c1	-24.1	-2.7	-0.5	nt	-0.2	nt
O=C(Nn1c(Cc2ccccc2)nc2ccccc2c1=O)c1c(O)c2cccc3c2n(c1=O)CCC3	-14.5	7.2	5.8	38.6	0.3	nt
Cc1cccn2cc(-c3ccccc3)nc12	-117.9	0.7	-92.4	-36.5	1.1	nt
Cc1ccc(/C=N/NC(=O)c2ccc3ccccc3c2)s1	-40.3	8.5	51.5*	nt	1.6	34.2
Cc1ccc(NCc2nnc(SCC(=O)O)n2Cc2ccccc2)cc1Cl	-40.1	-2.8	-26.7	-10.0	-1.0	nt
CC(C)c1ccc(Nc2nnc(SCC(=O)NCC3CCCO3)s2)cc1 (centres undefined)	-16.7	-1.4	-52.1	nt	1.7	nt
Cc1oc(=O)c(NC(=O)c2ccccc2)cc1C(=O)c1ccccc1	-70.2	4.8	-44.8	-7.6	3.8	nt

Source: PubChem (several laboratories)
